# The list is not random: actives were taken first. Their share in the collection is about 5.8%.
# Pf Dd2 growth = P. falciparum Dd2 growth inhibitors, primary screen, SYBR Green fluorescence, single dose replicates; 72 h; hits give low values; activity change, % at 10 µM; 94,000 tested, 2.3% active; in the data active = activity change below about -80%; inconclusive = no clear call, values can overlap the other calls
# T cruzi growth-1 = T. cruzi intracellular proliferation inhibitors, primary screen, cell-based, beta-gal Tulahuen parasites, NIH3T3 host, luminescence | T. cruzi beta-gal in NIH3T3, GalScreen luminescence, 90 h | inhibition, % at 8.34 µM | 77,000 tested, 5.9% active | AID 624255, 2012;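 active = mean inhibition above about 93%, with at least 55% of replicates each passing it, limit read from the data, passing the limit was not always enough; inconclusive = only one of those two conditions holds; inactive = neither condition holds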
# GASC1 inh = inhibitors of GASC-1 (KDM4C) histone demethylase, primary screen, biochemical, single concentration HTS | Lysine-specific demethylase 4C (Homo sapiens), Q9H3R0 | GST-KDM4C 2-372, H3K9me3 peptide, LANCE TR-FRET | inhibition, % at 12.5 µM | 96,000 tested, 0.15% active;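 active = mean replicate inhibition above about 25%, with at least 55% of replicates also reaching it, limit read from the data, passing the limit was not always enough; inconclusive = only one of those two conditions met; inactive = neither condition met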
# Target sequence (Q9H3R0 2-372 limits assumed): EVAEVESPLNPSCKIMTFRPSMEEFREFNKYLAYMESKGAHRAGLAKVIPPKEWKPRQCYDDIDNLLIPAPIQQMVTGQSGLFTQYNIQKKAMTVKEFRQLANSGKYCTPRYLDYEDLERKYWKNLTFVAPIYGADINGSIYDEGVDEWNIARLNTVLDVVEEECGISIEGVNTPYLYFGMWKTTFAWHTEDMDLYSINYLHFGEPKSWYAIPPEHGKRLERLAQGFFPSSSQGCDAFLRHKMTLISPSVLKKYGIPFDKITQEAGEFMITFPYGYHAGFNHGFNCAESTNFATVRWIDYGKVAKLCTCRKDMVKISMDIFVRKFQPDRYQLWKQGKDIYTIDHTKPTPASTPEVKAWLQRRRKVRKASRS
#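 reagent = H3K9me3 peptide substrate, Fe(II), 2-oxoglutarate | system = GST-tagged GASC-1 (JMJD2C) catalytic fragment, aa 2-372 | amount = enzyme final amount 10 nM | read-out = Fall in 671/618 emission ratio as inhibition | medium = HEPES buffer, pH 7.5, plus ascorbate | schedule = 30 min reaction, 60 min detection, RT | measured by = LANCE TR-FRET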
# IDH1 mut inh = inhibitors of IDH1 R132H reductase, primary screen, biochemical, plate reader, single point | inhibition, % at 10 µM | diaphorase/resazurin fluorescence, 60 min | 70,000 tested, 0.18% active; in the data active = inhibition above about 34%; inconclusive = no clear call, values can overlap the other calls; inactive = below about 11%;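 also: 0% = DMSO and 100% = no enzyme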
# T cruzi growth-2 = T. cruzi intracellular proliferation inhibitors, confirmation, cell-based, NIH3T3 host, beta-gal parasite, luminescence, cherry-pick | shares compounds with T cruzi growth-1 | T. cruzi beta-gal in NIH3T3, GalScreen luminescence, 90 h | inhibition, % at 8.35 µM | 5,600 tested, 72% active | AID 651739, 2012;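 active = mean replicate inhibition above about 95% and at least 55% of replicates individually reaching it, limit read from the data; inconclusive = only one of the two criteria is met; inactive = neither criterion is met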
# T cruzi growth-3 = inhibitors of intracellular T. cruzi replication, confirmation, NIH3T3 host cells, beta-gal parasites, cherry-pick, set 2; shares compounds with T cruzi growth-1; T. cruzi beta-gal in NIH3T3, GalScreen luminescence, 90 h; inhibition, % at 2.09 µM; 5,600 tested, 21% active; AID 651740, 2012;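 active = mean inhibition above about 95%, with at least 55% of replicates also reaching it, limit read from the data; inconclusive = meets just one of the two conditions; inactive = meets neither condition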;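 also: plate controls were neutral control median for no effect and positive control median for full effect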
# NIH3T3 tox = cytotoxicity in mouse NIH/3T3 fibroblasts, confirmation, cytotoxicity control for T. cruzi proliferation inhibitor project, cell-based, cherry-pick, single point; shares compounds with T cruzi growth-1; NIH/3T3 viability, CellTiter-Glo ATP luminescence, 90 h; cytotoxicity (signal decrease), % at 8.35 µM; 5,600 tested, 14% active;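 active = mean signal decrease across replicates above about 35% based on untreated-well scatter, with enough replicates individually passing, limit read from the data; inconclusive = no rule stated though some were filed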;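 also: 0% = median of neutral control wells and 100% = median of positive control wells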
# 3T3 cytotox 2 = NIH/3T3 fibroblast cytotoxicity, confirmation, cytotoxicity control, cell-based, cherry-pick, single point, set 2 | shares compounds with T cruzi growth-1 | NIH/3T3 viability, CellTiter-Glo ATP luminescence, 90 h | inhibition, % at 24.9 µM | 5,600 tested, 56% active | AID 651744, 2012;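 active = mean loss of cell viability signal at or above a set limit, and enough replicates individually reaching it; inconclusive = meets only the mean limit or only the replicate share; inactive = meets neither condition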;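 also: 0% = median of neutral control wells and 100% = median of positive control wells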
# Starred values were filed as active, the others as inactive; ? = inconclusive; · = no result shown.
SMILES,Pf Dd2 growth,T cruzi growth-1,GASC1 inh,IDH1 mut inh,T cruzi growth-2,T cruzi growth-3,NIH3T3 tox,3T3 cytotox 2
COCC#Cc1ccc([C@H]2[C@@H](CO)N3CCCCN(Cc4ccncc4)C[C@H]23)cc1,14,108*,4,·,106*,74,17,30
O=S(=O)(c1cccc(F)c1)N1CC[C@@H]2[C@@H](CO)Nc3ccc(C#Cc4ccccc4F)cc3[C@@H]21,-42,?,-1,·,104*,112*,3,7
Cc1ccc(C(C)C)c(OCC(=O)Nc2cc(-c3nc4ccccc4o3)ccc2C)c1,·,·,·,0,·,·,·,·
N#C[C@@H]1[C@@H](c2ccc(-c3cccc(F)c3)cc2)[C@@H](CO)N1c1nc(-c2ccccc2)cs1,-51,99*,-2,·,110*,99*,29,16
COC(=O)c1cc(OC)c(OC)cc1NC(=O)COc1cccc(C)c1C,·,·,·,0,·,·,·,·
CCN(CC(=O)Nc1ccc2c(c1)OCCO2)S(=O)(=O)c1ccc2ccccc2c1,·,·,·,0,·,·,·,·
O=C(CSc1nc2ccccc2c(=O)n1CC1CCCO1)c1ccc(Br)cc1 (stereo not given),·,·,·,0,·,·,·,·
C[C@@H]1CN([C@H](C)CO)C(=O)c2cc(NC(=O)Nc3ccc(C(F)(F)F)cc3)ccc2O[C@@H](C)CCCCO[C@@H]1CN(C)S(=O)(=O)c1ccccc1,-59,90,2,3,·,·,·,·
C[C@@H]1CN([C@H](C)CO)C(=O)c2cc(NC(=O)C3CCCCC3)ccc2O[C@@H](C)CCCCO[C@H]1CN(C)C(=O)NC1CCCCC1,-26,114*,7,·,98*,90,-21,37
CCNC(=O)[C@H]1[C@H](CO)[C@H]2Cn3c(ccc(C4=CCCCC4)c3=O)[C@H]2N1C(=O)c1cnccn1,-13,66,0,·,·,·,·,·
O=C(Nc1sccc1C(=O)N1CCOCC1)c1cc2ccccc2oc1=O,·,·,·,2,·,·,·,·
C[C@H]1CCCCO[C@@H](CN(C)Cc2ccc(C(F)(F)F)cc2)[C@@H](C)CN([C@@H](C)CO)C(=O)c2cc(NC(=O)Nc3ccc(C(F)(F)F)cc3)ccc2O1,-83*,?,3,·,?,113*,38*,0
CO[C@H](CN(C)C(=O)Nc1ccc(Cl)cc1)[C@@H](C)CN(Cc1ccccc1Cl)[C@H](C)CO,-44,102*,3,0,106*,78,23,77*
O=C(CSc1nnnn1-c1ccccc1Cl)Nc1ccc(Br)cc1,·,·,·,0,·,·,·,·
CC(C)C#Cc1ccc([C@@H]2[C@@H](CO)N3CCCCN(CC4CC4)C[C@H]23)cc1,-58,108*,0,·,108*,74,36*,90*
C[C@@H]1CCCCO[C@H](CN(C)C(=O)Nc2ccccc2)[C@H](C)CN([C@H](C)CO)C(=O)c2cc(NC(=O)Nc3ccc(F)cc3)ccc2O1,-85*,102*,-2,·,104*,108*,-5,-26
COC(=O)c1c(NC(=S)NCCn2cc(Br)cn2)sc2c1CCC2,·,·,·,0,·,·,·,·
CCc1csc(N2[C@H](C#N)[C@H](c3ccc(-c4ccc(F)cc4)cc3)[C@H]2CO)n1,-2,94,-2,·,·,·,·,·
COc1ccc(-c2nc3ccccc3s2)cc1NC(=O)COc1cc(C)ccc1C(C)C,·,·,·,0,·,·,·,·
O=C(Nc1ccccc1)N1CCCCN2[C@H](CO)[C@@H](c3ccc(C#Cc4cccnc4)cc3)[C@H]2C1,-56,-4,-1,·,·,·,·,·
Cc1cccc(-c2ccc([C@H]3[C@@H](CO)N4CCCCN(Cc5cncnc5)C[C@@H]34)cc2)c1,7,106*,2,·,95*,85,37*,102*
Cc1noc(C)c1NC(=O)N1C[C@@H](O)COC[C@@H]2O[C@@H](CC(=O)NCC3CC3)CC[C@H]21,·,77,1,·,·,·,·,·
Cc1ccc(S(=O)(=O)N(C)C[C@H]2OCCCC[C@H](C)Oc3ccc(NS(=O)(=O)c4ccc(F)cc4)cc3C(=O)N([C@@H](C)CO)C[C@@H]2C)cc1,-71,115*,-1,·,104*,84,-22,-23
OC[C@@H]1[C@@H](c2ccc(-c3ccccc3F)cc2)[C@H]2CN(Cc3cncnc3)CCCCN12,-13,46,0,·,·,·,·,·
C[C@H](CO)N1C[C@H](C)[C@H](CN(C)Cc2ccc(C(=O)Nc3ccccc3N)cc2)Oc2c(NC(=O)c3nc4ccccc4s3)cccc2C1=O,-93*,?,-1,0,102*,105*,23,64*
SMILES,Pf Dd2 growth,T cruzi growth-1,GASC1 inh,IDH1 mut inh,T cruzi growth-2,T cruzi growth-3,NIH3T3 tox,3T3 cytotox 2
COc1ccc(S(=O)(=O)N(C)C[C@@H]2Oc3ccc(NC(=O)Nc4ccc(C(F)(F)F)cc4)cc3C(=O)N([C@@H](C)CO)C[C@@H]2C)cc1,-16,?,-5,1,102*,57,?,46*
N#C[C@H]1[C@@H](c2ccc(-c3cccc(F)c3)cc2)[C@H](CO)N1C(=O)NC1CCCC1,20,93,-1,·,·,·,·,·
N#Cc1cccc(-c2ccc3c(c2)[C@@H]2[C@@H](CCN2Cc2cncnc2)[C@@H](CO)N3)c1,-53,105*,1,·,89,51,-2,12
COc1ccc(C#Cc2ccc([C@H]3[C@H]4CN(C(=O)c5ccncc5)CCCCN4[C@H]3CO)cc2)cc1,3,105*,0,·,64,-18,50*,54*
O=S(=O)(c1ccccc1)N1CCCCN2[C@H](CO)[C@@H](c3ccc(-c4ccccc4)cc3)[C@@H]2C1,5,49,1,·,·,·,·,·
Cc1ccccc1-c1cc(C(=O)NCCCn2ccnc2)c2cc(Cl)ccc2n1,·,·,·,1,·,·,·,·
C[C@H]1CN([C@@H](C)CO)S(=O)(=O)c2ccc(-c3cccc(C#N)c3)cc2O[C@@H]1CN(C)C(=O)Nc1ccccc1F,-56,?,-1,0,88,81,34,61*

# Screening results from PubChem BioAssay.
